# In the library only some 4.9% were active in any assay of this set; here they are far more common.
# STAT3 blocker = STAT3 signaling inhibition | 0.89% of 190,000 active | U3A cells, IL-6 STAT3-luciferase reporter, luminescence; host cell line lacks STAT1 | inhibition, % at 5.5 µM;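 active = inhibition above the mean inhibition across all screened compounds plus 3 SD, cut at about 44% in these data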;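 note: 0% = DMSO only wells and 100% = 100 µM nifuroxazide control wells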
# FLuc stim CS = firefly luciferase counter-screen for stimulation assays; P08659; ATPlite luciferase biochemical, luminescence, 10 min; 0 = ATP-free wells, 1 = DMSO control; activation factor at 10 µM; 200,000 tested, under 10 active;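 active = luciferase activation factor, scaled between plate controls, of at least 2 with compound at 10 µM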
# Target sequence (P08659 whole entry, looked up): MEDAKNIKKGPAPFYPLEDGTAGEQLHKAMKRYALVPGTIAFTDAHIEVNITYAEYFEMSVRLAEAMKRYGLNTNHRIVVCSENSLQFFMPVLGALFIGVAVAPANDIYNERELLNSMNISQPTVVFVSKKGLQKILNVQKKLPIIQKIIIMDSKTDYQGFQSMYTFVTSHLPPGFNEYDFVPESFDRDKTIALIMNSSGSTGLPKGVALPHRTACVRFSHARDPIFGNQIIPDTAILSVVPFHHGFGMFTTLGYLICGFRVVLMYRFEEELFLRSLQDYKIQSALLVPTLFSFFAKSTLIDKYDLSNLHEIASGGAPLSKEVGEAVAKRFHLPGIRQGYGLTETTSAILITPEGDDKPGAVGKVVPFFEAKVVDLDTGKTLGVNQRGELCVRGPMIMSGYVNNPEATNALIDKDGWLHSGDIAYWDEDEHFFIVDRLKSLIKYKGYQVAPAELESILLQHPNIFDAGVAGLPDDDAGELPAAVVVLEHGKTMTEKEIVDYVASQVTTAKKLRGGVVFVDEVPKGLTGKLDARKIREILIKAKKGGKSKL
#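 System: Luciferase/luciferin detection reagent, cell-free biochemical luciferase assay | Medium: PBS buffer for ATP | Dosing: Test compounds dosed from 2 mM stocks in 100% DMSO | Timing: 10 min at ambient temperature | Signal: Luminescence measurement of luciferase light output | Evaluation: Luciferase activation, seen as luminescence increase over controls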
# STAT3 act = STAT3 signaling activation; AID 871; activation (% of control), % at 5.6 µM; U3A cells, IL-6 STAT3-luciferase reporter, luminescence; 100% = signal with IL-6 EC80 alone; 0.91% of 190,000 active;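 active = activation above the screen-wide mean of compound activation plus 3 SD, cut at about 130% in these data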;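 note: 0% = background luminescence of wells with medium and substrate only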
#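 Test system: Human STAT1-deficient U3A cells with stable STAT3-luciferase reporter | Also added: Interleukin-6, 33 ng/mL | Timing: Compound pre-incubation 1 h before IL-6, then 6 h stimulation at 37 °C | Technique: Luciferase reporter luminescence | Read-out: Percent of IL-6-only median luminescence | Benchmarks: IL-6-only wells as 100% reference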
# STAT1 inh = STAT1 signaling inhibition | NIH 3T3 STAT1-luciferase reporter, IFN-gamma, luminescence | 0.35% of 200,000 active | inhibition, % at 5.5 µM;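 active = inhibition above a set limit, the mean inhibition across all tested compounds plus 3 SD, cut at about 34% in these data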;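 note: 0% = IFN-gamma with DMSO and 100% = IFN-gamma with 300 µM nifuroxazide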
# STAT1 act = STAT1 signaling activation; NIH 3T3 STAT1-luciferase reporter, IFN-gamma, luminescence; 100% = IFN-gamma alone, no compound; 2.6% of 200,000 active; activation (% of control), % at 5.5 µM;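 active = activation above the screen-wide mean activation plus 3 SD, cut at about 130% in these data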;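 note: raw ratio to IFN-gamma control signal so 100% means no change and 0% no light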
# FLuc inh counter = Photinus pyralis luciferase inhibition counter-screen; P08659; ATPLite firefly luciferase biochemical luminescence, 10 min; inhibition, % at 10 µM; 1.5% of 200,000 active; AID 1006;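 active = inhibition above about 50% when tested at 10 µM, limit read from the data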
# Starred values were filed as active, the others as inactive; . = no result shown.
SMILES,STAT3 blocker,FLuc stim CS,STAT3 act,STAT1 inh,STAT1 act,FLuc inh counter
CCn1ccc(C(=O)Nc2ccccc2Cl)n1,19.2,0.8,87.0,-43.5,138.4*,21.4
COC(=O)CSc1nn(-c2ccc(F)cc2)c(=S)s1,-0.9,1,102.8,5.7,95.2,1.6
O=C(/C=C/c1cccs1)Nc1cccnc1,-3.8,0.4,105.6,-30.4,126.7,61.7*
O=C(c1cccs1)N1CCCc2ccccc21,-4.4,1.1,106.0,-3.5,103.2,-7.9
Cc1ccc(NC(=O)C2CCN(c3cnccn3)CC2)cc1C,8.6,1,94.6,-7.0,104.6,-4.9
CCOc1cc(/C=C/c2cc(C(=O)O)c3ccccc3n2)ccc1OC,-9.9,0.1,109.4,-8.0,106.9,85.8*
CC(C)c1ccc(OCc2nc(-c3ccccn3)no2)c(Br)c1,17.3,0.6,93.4,-41.2,137.5*,35.6
O=C(NC(=S)N(CCO)Cc1ccccc1)c1cc(Br)ccc1Cl,1.7,1.1,99.9,-1.7,100.5,-7.9
COc1ccc(Nc2nc(-c3sc(NC(C)=O)nc3C)cs2)cc1,30.4,1,79.3,3.1,97.1,1.1
O=C(OCC(=O)c1cccs1)c1ccccc1,-4.0,0.5,109.1,-41.1,140.2*,50.0*
CC1=NN(C(=O)c2cc(C)nn2C)C(O)(C(F)(F)F)C1 (stereo not drawn),-5.2,1.1,102.1,1.4,100.9,-7.8
Cc1ccc(S(=O)(=O)Nc2ccc(-c3nc4ccc(C)cc4s3)cc2)cc1,-3.7,.,105.4,-8.7,107.7,.
CCOC(=O)c1sc(NC(C)=O)cc1C,3.6,1,96.3,-1.1,98.4,-2.1
Oc1ccc(N=C/C=C/c2cccc(Br)c2)cc1-c1nc2ccccc2s1,-18.2,0.6,112.5,-49.0,143.6*,38.4
CCOC(=O)C1(CC2CCCCO2)CCN(C(=O)Nc2ccccc2CC)CC1 (stereo not drawn),8.0,1,97.4,4.9,94.0,-1.8
COc1ccc(/C=N/Nc2nc3ccccc3o2)cc1O,20.6,0.3,82.0,-20.1,118.5,65.7*
c1csc(-c2ccc3ccccc3n2)c1,16.1,0.6,88.0,-51.7,147.3*,40.0
CCn1c(SCC(=O)Nc2nc(-c3ccc(C)cc3)cs2)nnc1-c1ccccc1,4.6,1,93.8,17.0,84.3,-3.6
CN1CCCN(Cc2nc(-c3ccc(Cl)cc3)no2)CC1,8.3,1,97.1,-1.8,100.0,-3.5
COc1cc(NC(=S)NC(=O)c2ccco2)ccc1NC(=O)C(C)C,6.7,0.8,98.4,-20.8,116.1,20.7
COC(=O)c1cc(NC(=O)/C=C/c2ccccc2)ccc1O,-2.1,0.9,103.8,-38.2,133.2*,12.4
O=C(NCCn1ccc2ccccc21)c1ccc2c(c1)OCO2,4.8,0.9,95.4,-46.0,139.2*,9.9
Clc1ccc(/C=N/Nc2nnc(-c3ncc[nH]3)c3ccccc23)cc1,-16.9,0.3,116.0,-15.4,113.8,74.9*
Cc1nc2cc(NCc3nc4ccccc4n3Cc3ccccc3)ccc2n1C,6.4,0.1,97.9,-38.3,135.1*,86.6*
Cc1ccc2c(n1)sc1c(-c3ccccc3)c(C#N)c(N)nc12,-35.2,1,134.9*,-0.3,100.2,-4.8
SMILES,STAT3 blocker,FLuc stim CS,STAT3 act,STAT1 inh,STAT1 act,FLuc inh counter
Brc1ccccc1-c1nnc(SCc2nc3ccccc3s2)o1,-49.9,0.8,142.9*,-40.1,135.6*,19.3
Cc1ccc(C(=O)NCCc2csc(-c3cccnc3)n2)cc1,22.3,0.3,88.1,-0.9,100.8,68.3*
CC(C)c1ccc(NC(=O)N2CCCC2C(=O)Nc2ccc(-n3cnnn3)cc2)cc1 (stereo not drawn),-5.0,1.1,108.9,-19.1,116.3,-9.4
CCOc1ccc(NC(=O)Nc2cccnc2)cc1,14.0,0.2,97.4,-8.0,106.4,77.0*
O=C(NCc1nc2ccccc2[nH]1)c1ccc([N+](=O)[O-])cc1,4.3,1,101.9,-2.6,100.4,-2.6
COc1ccccc1N1C(=O)N(C(C)=O)C2C1Nc1ccccc1N2C (stereo not drawn),-34.9,1.1,133.6*,17.5,84.0,-8.8
COc1ccc(-c2cc(C(=O)c3c(N)n(C)c(=O)n(C)c3=O)c3ccccc3n2)cc1OC,-1.7,0.4,103.4,-12.7,111.1,62.4*
c1ccc2c(NCCCN3CCOCC3)c3ccccc3nc2c1,-127.0,1.1,214.6*,-88.3,180.3*,-6.0
CCc1ccc2nc3sc(C(=O)O)cc3cc2c1,-6.1,0.3,107.2,-21.0,117.7,67.7*
CCOc1ncccc1C(=O)NCCN1C(=O)S/C(=C/c2cccs2)C1=O,27.9,1,81.5,9.6,91.2,-0.9
COc1ccc(CCNC(=O)c2ccc(C)s2)cc1OC,-9.1,1,107.1,2.8,97.5,-4.0
CC(=O)NCc1nc2ccccc2n1Cc1ccccc1C,5.2,1.1,99.7,5.6,94.9,-8.3
CCN1C(=O)C(CC(=O)Nc2ccc(OC)cc2)N(CCCN2CCN(c3ccc(OC)cc3)CC2)C1=S (stereo not drawn),10.0,1,93.5,1.0,98.5,-1.8
CC(=O)c1cccc(NC(=O)c2cc3ccccn3n2)c1,33.0,0.3,78.8,-23.6,121.4,71.7*
Cc1cc(NC(=O)/C=C/c2ccccc2)no1,14.4,0.7,88.8,-34.2,130.0*,32.5
CCOC(=O)c1sc2nc(C)cc(-c3ccccc3)c2c1N,4.7,1,92.0,7.0,93.6,-2.9
Nc1nc(-c2ccccc2)nc(-c2ccccc2O)n1,-42.2,.,139.0*,3.0,97.2,.
CCO/C(C)=C1\C(=O)Nc2ccccc21,2.6,1.1,101.2,20.4,81.4,-6.6
COc1ccc(NC(=O)c2cc(S(=O)(=O)N3CCOCC3)cs2)cc1,1.8,1.1,103.6,5.7,94.5,-6.1
CC(=O)c1ccc(NC(=O)c2ccc(S(=O)(=O)N3CCCC3)cc2)cc1,12.4,1,92.1,0.7,99.3,-4.6
Cc1nc(C(=O)N2CCc3c([nH]c4ccccc34)C2c2cc(F)ccc2F)cs1 (stereo not drawn),-23.5,1,134.1*,-0.8,99.9,0.6
Cc1cccnc1NC(=O)C(C)Oc1ccccc1 (stereo not drawn),6.7,1,97.0,1.0,99.1,-2.1
COc1ccc(C2C(C(=O)c3ccccc3)N3c4ccccc4C=CC3C2[N+](=O)[O-])cc1 (stereo not drawn),-38.0,1,132.9*,0.0,98.9,2.7
COc1ccc(C)cc1NC(=O)c1cc2ccccc2o1,-28.0,1,130.8,-15.9,114.5,3.8
